According to ChEMBL document CHEMBL3611968, “Reengineered tricyclic anti-cancer agents” (Bioorg Med Chem, 2015):
Activity calls are given as the source filed them. The calls are words filed in the database; no cut-off is given here.

Legend:
[1] = molecular target: D(1A) dopamine receptor (Homo sapiens) (UniProt P21728); experiment: Binding affinity to dopamine D1 receptor (unknown origin) at 1 mM by radioligand displacement assay relative to control
[2] = Bioavailability in mouse at 10 mg/kg, ip; format: ADME, organism-based; settings: in vivo
[3] = Clearance in mouse at 1 mg/kg, iv; format: ADME, organism-based; settings: in vivo
[4] = Initial drug concentration in mouse at 1 mg/kg, iv; format: ADME, organism-based; settings: in vivo
[5] = Cmax in mouse at 10 mg/kg, ip; format: ADME, organism-based; design: dose 10 mg/kg, route intraperitoneal; settings: in vivo
[6] = AUCinfinity in mouse at 1 mg/kg, iv; format: ADME, organism-based; design: dose 1 mg/kg, time infinity, route intravenous; settings: in vivo
Mus musculus = experiment: Toxicity in mouse assessed as induction of lethargy at 10 mg/kg relative to control; format: organism-based; settings: in vivo
[7] = Tmax in mouse at 10 mg/kg, po; format: ADME, organism-based; settings: in vivo
NCI-H1650 [8] = experiment: Cell cycle arrest in human NCI-H1650 cells assessed as accumulation at sub-G1 phase by propidium iodide staining-based flow cytometric analysis; format: functional
[9] = Volume of distribution at steady state in mouse at 1 mg/kg, iv; format: ADME, organism-based; settings: in vivo, read-out: Vdss
[10] = Tmax in mouse at 10 mg/kg, ip; format: ADME, organism-based; settings: in vivo
[11] = Half life in mouse at 1 mg/kg, ip; format: ADME, organism-based; settings: in vivo
[12] = molecular target: D(2) dopamine receptor (Homo sapiens) (UniProt P14416); experiment: Binding affinity to dopamine D2 receptor (unknown origin) at 1 mM by radioligand displacement assay relative to control
Sequence of D(2) dopamine receptor (Homo sapiens) (P14416 whole entry): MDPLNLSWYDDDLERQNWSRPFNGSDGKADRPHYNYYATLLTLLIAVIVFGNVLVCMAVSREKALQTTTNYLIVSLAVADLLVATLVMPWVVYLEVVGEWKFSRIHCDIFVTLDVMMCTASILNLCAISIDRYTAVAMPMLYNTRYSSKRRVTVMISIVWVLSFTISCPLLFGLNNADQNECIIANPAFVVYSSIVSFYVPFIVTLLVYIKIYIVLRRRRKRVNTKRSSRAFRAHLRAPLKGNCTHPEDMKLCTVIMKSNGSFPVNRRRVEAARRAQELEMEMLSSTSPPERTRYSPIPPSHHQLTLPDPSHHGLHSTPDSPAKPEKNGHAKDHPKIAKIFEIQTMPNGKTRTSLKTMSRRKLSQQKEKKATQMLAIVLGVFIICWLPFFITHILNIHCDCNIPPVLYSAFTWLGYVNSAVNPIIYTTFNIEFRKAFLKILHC

[13] = AUClast in mouse at 1 mg/kg, iv; format: ADME, organism-based; settings: in vivo
[14] = Cmax in mouse at 10 mg/kg, po; format: ADME, organism-based; design: dose 10 mg/kg, route oral; settings: in vivo
NCI-H1650 [15] = experiment: Cytotoxicity against human NCI-H1650 cells assessed as reduction of colony formation at 20 to 40 uM after 7 days by crystal violet staining; format: functional, cell-based
NCI-H1650 [16] = experiment: Cytotoxicity against human NCI-H1650 cells assessed as growth inhibition after 48 hrs by MTT assay; format: functional; settings: NCI-H1650, 48 h
How it was run: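 H1650 cells were exposed to drug for 48 h at five concentrations bracketing 1–40 μM in 10 μM steps, with MTT read-out. GI50 is given only where the data form a sigmoidal dose response.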

[17] = molecular target: D(1B) dopamine receptor (Homo sapiens) (UniProt P21918); experiment: Binding affinity to dopamine D5 receptor (unknown origin) at 0.1 mM by radioligand displacement assay relative to control
Sequence of D(1B) dopamine receptor (Homo sapiens) (P21918 whole entry): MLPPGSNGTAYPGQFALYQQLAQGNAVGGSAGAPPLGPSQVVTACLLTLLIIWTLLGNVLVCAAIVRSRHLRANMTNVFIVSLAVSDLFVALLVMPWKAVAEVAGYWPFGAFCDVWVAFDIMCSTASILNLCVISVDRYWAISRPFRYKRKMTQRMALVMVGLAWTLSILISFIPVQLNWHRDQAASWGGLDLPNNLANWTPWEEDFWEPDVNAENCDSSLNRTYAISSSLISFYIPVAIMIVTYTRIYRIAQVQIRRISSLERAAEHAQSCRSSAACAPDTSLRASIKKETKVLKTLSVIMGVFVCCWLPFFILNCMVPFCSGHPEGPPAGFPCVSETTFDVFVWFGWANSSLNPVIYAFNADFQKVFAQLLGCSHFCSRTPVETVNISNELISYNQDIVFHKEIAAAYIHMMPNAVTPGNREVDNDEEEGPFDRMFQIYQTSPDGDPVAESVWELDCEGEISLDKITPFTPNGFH

[18] = Half life in mouse at 10 mg/kg, po; format: ADME, organism-based; settings: in vivo
[19] = AUCinfinity in mouse at 1 mg/kg, ip; format: ADME, organism-based; design: time infinity, route intraperitoneal; settings: in vivo
[20] = molecular target: D(1A) dopamine receptor (Homo sapiens) (UniProt P21728); experiment: Binding affinity to dopamine D1 receptor (unknown origin) at 0.1 mM by radioligand displacement assay relative to control
[21] = Oral bioavailability in mouse at 10 mg/kg; format: ADME, organism-based; settings: in vivo
[22] = AUClast in mouse at 10 mg/kg, ip; format: ADME, organism-based; settings: in vivo
[23] = AUCinfinity in mouse at 10 mg/kg, po; format: ADME, organism-based; design: dose 10 mg/kg, time infinity, route oral; settings: in vivo
[24] = AUClast in mouse at 10 mg/kg, po; format: ADME, organism-based; settings: in vivo
[25] = Half life in mouse at 1 mg/kg, iv; format: ADME, organism-based; settings: in vivo

Sequence of D(1A) dopamine receptor (Homo sapiens) (P21728 whole entry): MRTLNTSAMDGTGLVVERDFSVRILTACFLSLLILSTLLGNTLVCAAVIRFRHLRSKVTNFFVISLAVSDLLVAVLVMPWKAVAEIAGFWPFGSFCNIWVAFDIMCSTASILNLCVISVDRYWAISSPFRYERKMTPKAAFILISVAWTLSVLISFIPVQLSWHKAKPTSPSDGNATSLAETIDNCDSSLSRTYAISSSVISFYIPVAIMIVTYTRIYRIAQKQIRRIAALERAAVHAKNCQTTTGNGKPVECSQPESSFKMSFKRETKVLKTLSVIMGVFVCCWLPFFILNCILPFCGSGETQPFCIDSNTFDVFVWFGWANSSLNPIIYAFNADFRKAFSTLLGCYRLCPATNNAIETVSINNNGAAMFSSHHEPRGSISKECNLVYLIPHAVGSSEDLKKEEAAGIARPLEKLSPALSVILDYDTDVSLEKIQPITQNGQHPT

## Cc1ccc(S(=O)(=O)NCCCN2c3ccccc3Sc3ccc(Cl)cc32)cc1
[1]
  inhibition: 12%
[2]
  bioavailability: 50.2%
[3]
  clearance: 11.1 mL/min/kg
[4]
  C0: 2970 ng/mL
[5]
  Cmax: 2250 ng/mL
[6]
  AUC(0-inf): 1500 ng·h/mL
Mus musculus
  Activity: Non-toxic
[7]
  Tmax: 0.5 h
NCI-H1650 [8]
  Activity: Dose-dependent effect
[9]
  Vd: 0.72 L/kg
[10]
  Tmax: 1 h
[11]
  half-life: 4.35 h
[12]
  inhibition: 14%
[13]
  AUC(0-t): 1480 ng·h/mL
[14]
  Cmax: 834 ng/mL
NCI-H1650 [15]
  Activity: Active
NCI-H1650 [16]
  GI50: > 40 µM
[17]
  inhibition: < 10%
[18]
  half-life: 3.14 h
[19]
  AUC(0-inf): 7570 ng·h/mL
[20]
  inhibition: < 5%
[21]
  bioavailability: 16.9%
[22]
  AUC(0-t): 7440 ng·h/mL
[23]
  AUC(0-inf): 2510 ng·h/mL
[24]
  AUC(0-t): 2500 ng·h/mL
[25]
  half-life: 1.36 h

## O=S(=O)(NCCCN1c2ccccc2CCc2ccc(Cl)cc21)c1cc(Cl)sc1Cl
NCI-H1650 [16]
  GI50: 25 µM

## O=S(=O)(N[C@H]1CC[C@H](N2c3ccccc3CCc3ccccc32)CC1)c1ccc(OC(F)(F)F)cc1
NCI-H1650 [16]
  GI50: 10 µM

## Cn1ccc2c(S(=O)(=O)NCCCN3c4ccccc4CCc4ccccc43)cccc21
NCI-H1650 [16]
  GI50: > 40 µM
